Compound activity as filed in PubChem.
SDO1 yeast rescue – compounds rescuing growth of sdo1-depleted yeast, bone marrow failure model; S. cerevisiae sdo1-depleted JHY4D growth rescue, OD600 30 h; hits give high values; pdr5 snq2 efflux-pump mutant strain; z-score at 10 µM; 140,000 compounds, 0.21% hits;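 active means z-score above 3 at both the 24 hr and the 30 hr optical density reads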;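 further: z-score against mean and SD of all compound wells on the same plate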
Yeast growth inh – chemicals that inhibit yeast BB579 growth in restrictive medium (lifespan-shortening candidates); AID 804; S. cerevisiae BB579 growth, OD615, 48 h; inhibition, % at 10 µM; 140,000 compounds, 0.51% hits;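 active means inhibition above a set limit, 3 SD over the mean compound inhibition, cut at about 44% in these data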
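Test system: S. cerevisiae DeaD strain BB579 yeast; Medium: restrictive CSMM-D medium; Compound: one dose, 10 µM compound with 0.25% DMSO; Incubation: 4 h cell preincubation, 48 h compound exposure, 30 °C humidified; Signal: OD at 615 nm; Benchmarks: amphotericin B at 10 µg/mL as positive control.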
Yeast lifespan up – yeast lifespan extension. S. cerevisiae growth with nicotinamide, OD615; deaD strain in restrictive glucose medium. inhibition of the nicotinamide effect, % at 10 µM. 130,000 compounds, 0.68% hits;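 active means inhibition above a set limit, placed 3 SD over the median of all compounds, cut at about 26% in these data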;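 further: 0% = nicotinamide-treated wells and 100% = cells grown without nicotinamide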
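Assay system: DeaD-strain S. cerevisiae. Medium: CSMM-D glucose medium, restrictive. Reagent: nicotinamide, 1.5 mM, co-present with compound. Compound: 10 µM single point, 0.25% DMSO. Schedule: culture preincubation 4 h, compound exposure 48 h, both 30 °C. Detection: absorbance at 615 nm.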
RAM inhibit – yeast RAM network inhibition; inhibition, % at 50 µM; 190,000 compounds, 1.8% hits; AID 868; S. cerevisiae dse1pr::URA3 reporter, 5-FOA growth OD615, 2 d; analog-sensitive cbk1-as2 kinase mutant strain;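 active means inhibition above a set limit, 3 SD over mean compound inhibition, cut at about 8.4% in these data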;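 further: 0% = DMSO-only wells with no growth and 100% = 10 µM 1-NA-PP1 full growth; inhibition rescues growth on 5-FOA so higher OD means more RAM inhibition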
* marks the source's active call; other numbers are inactive results; · = not tested or not shown. Rows were chosen to be rich in hits. Some 2.7% of all compounds tested hit in one or more screens of this group.

SMILES | SDO1 yeast rescue | Yeast growth inh | Yeast lifespan up | RAM inhibit
Cc1cccc(-n2nnc3c(=O)n(Cc4ccccn4)cnc32)c1 | · | · | · | 5
C=CCNC(=O)CCC(=O)NNc1nc2ccccc2c2nc(-c3ccccc3)nn12 | · | · | · | 2
C[C@@H]1CN(Cc2cn(C)nc2-c2cccc(Cl)c2)C[C@H](C)O1 | · | · | · | 1
COc1ccc(CNC(=O)c2cccnc2Sc2ccc(C)c(C)c2)cc1 | -1 | -47 | 3 | 9.3*
CCOC(=O)c1nn(-c2ccc(C)cc2)cc1C(=O)c1ccccc1 | -0.31 | -25 | -9 | 4
Oc1c(I)cc(Cl)c2cccnc12 | -2 | 98* | -9 | 0
Cc1ccc(N=Cc2c(O)ccc3ccccc23)cc1F | -0.41 | 5 | 36* | 0
O=S(=O)(Nc1cccc(-c2ccc3nncn3n2)c1)c1ccc(Cl)s1 | · | · | · | 1
CC1(C)CC(=O)C(C(=O)/C=C/c2ccco2)C(=O)C1 | · | · | · | 1
CC(C)(CO)CNC(=O)c1ccc(OC2CCN(C(=O)C3CC3)CC2)cc1 | · | · | · | -1
CCCCCC(=O)Nc1ccc(N2CCN(CC)CC2)c(Cl)c1 | 1.3 | -23 | -10 | 0
O=C(Nc1ccccc1-c1nnc(SCc2ccc(Cl)cc2)o1)c1ccccc1 | 0.48 | -54 | 6 | 8.4*
O=[N+]([O-])c1cccc(-c2n[nH]c(=S)n2-c2ccc(Br)cc2)c1 | · | · | · | -1
COc1ccccc1/C=C/C=N/NC(=O)c1ccc2nc[nH]c2c1 | · | · | · | 1
Cc1ccc2[nH]c(=O)c(CN(CCO)Cc3nnnn3CCc3ccccc3)cc2c1 | 1.4 | -15 | 68* | -1
Cc1[nH]n(-c2ncc(-c3ccccc3)s2)c(=O)c1C(c1ccc(Br)cc1)C(C#N)C#N (stereo not drawn) | -1.4 | 2 | 19 | 11*
COc1ccc(/C=C2\CN(Cc3ccccc3)C/C(=C\c3ccc(OC)cc3)C2=O)cc1 | -0.04 | -18 | 0 | 11*
CC1C/C(=C\c2cccnc2)C(=O)/C(=C/c2cccnc2)C1 (stereo not drawn) | -1.9 | -4 | 70* | 2
CC(C)(C)c1ccc(CN2N=C(/C=C/c3ccccc3)CCC2=O)cc1 | · | · | · | 9.8*
CCOc1ccc2nc(-c3ccc(OC)c(OC)c3)cc(C(=O)O)c2c1 | 3 | -12 | 51* | 7
COC(=O)CSC1=NS(=O)(=O)c2ccccc21 | -1.2 | -59 | -2 | -1
OCc1cn(-c2ccc(Cl)cc2)nn1 | · | · | · | 1
Cc1cccc(Oc2nc(CN3CCOCC3)nc3sc4c(c23)CCCC4)c1 | -2.3 | -28 | 33* | 0
CCOC(=O)/C(C#N)=C\c1cn(C)c2ccccc12 | · | · | · | 2
CC(C)CC(=O)OCC(=O)Nc1ccccc1Sc1ccccc1 | 0.57 | -19 | 3 | 1
SMILES | SDO1 yeast rescue | Yeast growth inh | Yeast lifespan up | RAM inhibit
Cc1cc(=O)oc2cc(OC(=O)c3cncc(Br)c3)ccc12 | · | · | · | 0
Cc1c(NC2=C(Cl)C(=O)N(c3ccccc3Cl)C2=O)c(=O)n(-c2ccccc2)n1C | 1 | -48 | 0 | 4
CN(C)CCNC(C(=O)Nc1cccc(C(F)(F)F)c1)c1ccccc1 (stereo not drawn) | · | · | · | 1
COc1ccc(-n2c(Cc3cccn3C)nnc2SCC(=O)Nc2ccc(Cl)cc2)cc1 | -0.72 | -27 | -9 | 3
O=C(Nc1ccc2c(c1)OCCO2)NC1(C(F)(F)F)Oc2ccccc2O1 | -1.7 | -49 | 30* | 1
Cc1ccc(S(=O)(=O)N(C)CC(=O)OCC(=O)N2CCN(c3ccccc3)CC2)cc1 | 0.24 | -20 | 1 | 8.7*
CC(=C1C(=O)c2ccccc2C1=O)N1CCN(C/C=C/c2ccccc2)CC1 | 0.12 | -2 | 57* | -1
CCCc1cc(C(=O)NC2CCCCC2)no1 | 0.28 | 43* | 0 | 0
O=S(=O)(Nc1ccc(S(=O)(=O)Nc2ccccc2)cc1)c1ccccc1 | 0.05 | -9 | -12 | 1
CCOC(=O)c1c(NC(=O)CSC2=NN3CCCC(=O)N=C3S2)sc2c1CCCCC2 | -0.77 | -17 | -2 | 2
CCOC(=O)C1=C(C)N(CCCC(=O)O)C(=O)NC1c1ccccc1OS(=O)(=O)c1ccc(C)cc1 (stereo not drawn) | -0.09 | -5 | -1 | 8.4*
O=C(COC(=O)c1ccc([N+](=O)[O-])o1)Nc1cccc2ccccc12 | · | · | · | 3
Cn1ccnc1SCC(=O)Nc1ccc2c(c1)OC(F)(F)O2 | · | · | · | 2
Nc1c([N+](=O)[O-])c(=O)oc2ccccc12 | · | · | · | 2
Cc1nn2c(-c3ccncc3)nnc2c2ccccc12 | -2.1 | 89* | -13 | 2
Cc1ccc(/C=C/C(=O)c2ccccc(=O)c2O)cc1C | -0.04 | 99* | -10 | 1
O=[N+]([O-])c1cc(Cl)c2cccnc2c1O | · | · | · | 0
CC1(C)Cc2ccccc2C(NN=C2CCCC2)=N1 | · | · | · | 0
N/C(Cc1ccc(Cl)cc1)=N\OC(=O)C1CCCCC1 | -2.1 | 100* | -13 | -3
O=C(CCC(NC(=O)OCc1ccccc1)C(=O)OCc1ccccc1)NCC(=O)OCc1ccccc1 (stereo not drawn) | 0.85 | -44 | 5 | 8.8*
OCCC1CN(Cc2cn[nH]c2C2CCCCC2)CCN1C1CCCCC1 (stereo not drawn) | · | · | · | 2
COC(=O)N/N=C/c1ccc(OS(=O)(=O)c2ccc(C)cc2)c(OC)c1 | · | · | · | -1
Fc1ccc(-c2csc3ncnc(N4CCc5ccccc5C4)c23)cc1 | -0.91 | -58 | -2 | 9.1*
CC(=O)C1=C(C)NC(SCC(=O)c2ccc(Cl)cc2)=C(C#N)C1CC(C)C (stereo not drawn) | -0.37 | -38 | -4 | 9.1*
COCCOC(=O)c1c(NC(=O)CN2CCCc3ccccc32)sc(C(N)=O)c1C | -0.02 | -28 | -2 | 11*
SMILES | SDO1 yeast rescue | Yeast growth inh | Yeast lifespan up | RAM inhibit
CCC(C)n1cnc2c(c1=O)c1nc3ccccc3nc1n2Cc1ccc2c(c1)OCO2 (stereo not drawn) | -0.2 | -72 | -1 | 10*
CCOC1(/N=C(\C)NS(=O)(=O)c2ccc(Cl)cc2)C(C)=CC(=O)C=C1C | · | · | · | 0
FCCCOc1ccc(-c2nccc(-c3ccc(Cl)cc3)n2)cc1 | 0.86 | -47 | -3 | 8.8*
COC(=O)C(CCSC)NS(=O)(=O)c1ccc(Cl)cc1 (stereo not drawn) | · | · | · | -1
Cn1c(=O)[nH]c(=O)c2c1nc(Br)n2CC(O)COc1ccc(Cl)cc1 (stereo not drawn) | · | · | · | 1
Cc1ccsc1/C=N/N1CCN(Cc2ccccc2)CC1 | · | · | · | 1
Cc1cccc(Sc2nc(-c3ccccc3)ccc2C#N)c1 | -1.3 | -27 | -23 | 11*
COCCNC(=O)C(c1ccccc1F)N(C(=O)C(=O)NC1CCCC1)C1CCCCC1 (stereo not drawn) | · | · | · | 0
CCOc1ccccc1NC(=S)N1CCN(c2nc(-c3ccc(F)cc3)cs2)CC1 | · | · | · | 4
CCCC(=O)Nc1ccccc1Sc1ncnc2scc(-c3ccccc3)c12 | -1.4 | -28 | 44* | 1
CC1(C)CC(=O)C(C(C2=C(O)CC(C)(C)CC2=O)c2cccs2)C(=O)C1 (stereo not drawn) | 0.16 | -34 | 32 | -2
